Screening data (PubChem BioAssay)
Compounds with a hit are over-represented: about 2.8% of the library has one in this group of screens.
T cell HTS – modulators of CD8 T cell-vesicle binding, primary screen, mouse 2C CD8+ T cells, flow cytometry; 2C CD8+ T cell-vesicle binding; hits give low values; response (vesicle binding), % at 7 µM; 330,000 compounds, 0.068% hits;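 active means response, share of CD8 T cells binding vesicles, and their 90th percentile fluorescence all below set limits, cut at about 80% in these data, passing the limit was not always enough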;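 further: values below 100% mean blocked vesicle binding to the CD8+ T cells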
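Benchmarks: naked versus QL9-loaded vesicles / Assay system: purified 2C TCR transgenic mouse naive CD8+ T cells / Technique: high-throughput flow cytometry with anti-B7-1 and anti-CD8 staining / Timing: Cell–vesicle co-incubation 1.5 h at 37 °C, staining 20 min on ice / Read-out: percent CD8+ FL2 mean versus row control / Probe or stimulus: QL9-loaded Drosophila micro-vesicles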
GASC-1 inh – inhibitors of GASC-1 histone demethylase, primary screen, biochemical, fluorescence, DELFIA europium. Lysine-specific demethylase 4C (Homo sapiens), Q9H3R0. inhibition, % at 2.35 µM. GST-JMJD2C(1-420) H3K9me3 demethylation. 330,000 compounds, 0.069% hits;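 active means more than half of a compound's replicate wells show inhibition beyond 50%, single wells judged on their own value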;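 further: signal counts dimethyl H3K9 product captured on neutravidin plate; 0% = median of DMSO wells and 100% = 0.3 times that DMSO median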
NR3A LBD binder – binders of NR3A ligand-binding domain, primary screen, biophysical, differential scanning fluorimetry, uHTS; Glutamate receptor ionotropic, NMDA 3A (GRIN3A) ligand-binding domain; NR3A LBD differential scanning fluorimetry, Tm shift; 0% = protein alone, 100% = glycine-bound protein; Tm shift relative to glycine control, % at 25 µM; 340,000 compounds, 2.5% hits;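 active means melting temperature shift of at least 10% of the positive control shift, at one fixed dose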
Rtt109 Vps75 – inhibitors of C. albicans Rtt109/Vps75 HAT, primary screen, biochemical, ThioGlo CoA-SH fluorescence, plate reader; purified Rtt109/Vps75, 4 h; inhibition, % at 34.9 µM; Histone acetyltransferase RTT109 (Candida albicans (strain SC5314 / ATCC MYA-2876)), …; 330,000 compounds, 0.16% hits;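 active means inhibition of at least 50% in every replicate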
Target sequence (Q5AAJ8 whole entry, looked up): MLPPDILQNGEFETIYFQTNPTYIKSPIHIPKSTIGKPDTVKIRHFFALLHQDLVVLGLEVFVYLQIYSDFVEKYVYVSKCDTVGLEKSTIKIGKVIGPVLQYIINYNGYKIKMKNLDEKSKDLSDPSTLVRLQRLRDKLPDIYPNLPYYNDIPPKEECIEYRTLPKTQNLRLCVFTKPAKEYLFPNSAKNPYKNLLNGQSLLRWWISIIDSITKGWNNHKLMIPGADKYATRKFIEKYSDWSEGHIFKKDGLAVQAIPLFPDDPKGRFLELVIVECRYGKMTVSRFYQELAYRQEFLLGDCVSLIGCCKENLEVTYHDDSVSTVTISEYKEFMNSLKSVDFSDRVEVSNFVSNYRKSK
* marks the source's active call; other numbers are inactive results; nt = no result shown.

SMILES	T cell HTS	GASC-1 inh	NR3A LBD binder	Rtt109 Vps75
O=C(NNc1c(F)c(F)cc(F)c1F)c1cc2ccccc2oc1=O	0.0*	2	1	0
N#CCCN(C(=O)COC(=O)Cc1c[nH]c2ccccc12)c1ccccc1	448	15	0	2
O=[N+]([O-])c1ccc(C(O)CNC(=S)Nc2ccccc2)cc1 (stereo unspecified)	179	-6	12*	17
COc1ccc(OCC(=O)NNC(=O)c2ccc3c(=O)n4c(nc3c2)CCC4)cc1	280	-5	1	-25
CCOC(=O)C(NC(=O)CCC(=O)Nc1ccc(S(N)(=O)=O)cc1)C(O)c1ccccc1 (stereo unspecified)	nt	-19	13*	3
O=C(Sc1n[nH]c(=O)[nH]c1=O)c1ccccc1	nt	nt	0	5
S=C(NCc1ccc(Cl)cc1)Nc1ccc(Cl)cc1Cl	297	0	1	4
O=[N+]([O-])c1cccc2ccc(/C=C/c3ccc(F)cc3)nc12	319	-4	24*	-4
O=C(COc1ccccc1[N+](=O)[O-])Nc1ccc(NC(=O)c2cc3ccccc3o2)cc1	297	-6	12*	1
O=C(COC(=O)c1n[nH]c2ccccc12)NC1CCCCC1	173	-2	0	6
Cc1ccc(-n2[nH]c(C)c(/C=C3/C=Nc4ccccc43)c2=O)cc1C	313	2	15*	-5
CCCCCCC1CC(=O)NC(=O)N1 (stereo unspecified)	520	6	14*	3
CCn1cc(C2Nc3ccccc3C(=O)N2O)c(C)n1 (stereo unspecified)	248	-5	2	3
CC(C)(C)CC(=O)NC(=S)Nc1ccccc1C(F)(F)F	369	16	14*	1
O=C(Nc1ccc(Br)cc1)c1cccc(-n2cnnn2)c1	191	-17	39*	-3
COC(=O)c1cccc(NC(=S)NCc2ccc(Cl)cc2)c1	485	3	0	0
O=C(COC(=O)c1ccc(OC(F)F)cc1)NCCNC(=O)COC(=O)c1ccc(OC(F)F)cc1	324	-38	1	3
Cc1ccsc1/C=N/NC(=O)c1nnn(-c2nonc2N)c1CSc1ccccc1	344	-7	36*	-3
Cc1ccccc1OCc1nc(-c2ccc(Br)o2)no1	581	10	16*	13
CCCCCn1cnc2sc(CC)cc2c1=O	216	-14	8	-5
Cc1nc(NC(=O)/C=C/c2ccccc2)sc1C(=O)Nc1ccc(Cl)cc1	845	0	38*	2
CN(C)c1cc[n+](CC(=O)c2ccc(-c3ccccc3)cc2)cc1	196	2	0	9
Nc1ccc(-c2nc3c(ccc4ccccc43)[nH]2)cc1	256	0	11*	8
COc1ccc(CC(=O)NNC(=O)COc2ccc(C)cc2)cc1S(=O)(=O)N1CCOCC1	455	-9	10*	5
COc1ccccc1NC(=O)NC1(C)CCS(=O)(=O)C1 (stereo unspecified)	nt	-6	-1	1
SMILES	T cell HTS	GASC-1 inh	NR3A LBD binder	Rtt109 Vps75
O=C(COC(=O)CCc1nc2ccccc2n1-c1ccccc1)Nc1cccc(Cl)c1	288	15	4	5
Cc1ccc2[nH]c(O)c(N=NC(=O)CCc3ccccc3)c2c1Br	257	5	17*	-5
CCOc1ccc(NC(=O)c2ccc3nccnc3c2)cc1	266	2	-8	-6
Cc1ccc(C(=O)N[C@H](C(=O)Nc2ccc(N3CCOCC3)cc2)C(C)C)cc1	nt	nt	0	11
Cc1cccc(C)c1NC(=O)COC(=O)c1ccc2[nH]c3c(c2c1)CCCC3	250	-10	6	32
CC(=O)Nc1ccc(NC(=O)c2cc(-c3ccc(C)cc3O)n[nH]2)cc1	180	14	30*	1
Cc1cccc(C)c1NC(=S)NN(Cc1ccccc1)c1ccccc1	90	72*	-5	2
Cc1cccc(C2=NN(c3ccccc3)[C@H](CO)[C@H]2c2ccc(Cl)cc2)c1	nt	nt	23*	2
CCOC(=O)[C@H]1[C@H]2COc3ccccc3[C@@H]2N2C(=O)[C@@H](CO)NC(=O)[C@@]12C	293	-4	-3	0
Cc1ccc(-c2csc(-c3c[nH]c4ccccc34)n2)c(C)c1	398	-5	24*	-9
Nc1ccc(-c2nc3ccccc3s2)cn1	832	0	2	6
CC(C)c1c(C(=O)N/N=C/c2ccc3c(c2)OCO3)nnn1-c1nonc1N	18	2	28*	7
Cc1c([N+](=O)[O-])cc(C(=O)Nc2ccc(NC(=O)c3ccco3)cc2)cc1[N+](=O)[O-]	62	28	25*	-4
O=C(NC(=S)NC1CCCCC1)c1ccccc1[N+](=O)[O-]	106	-2	18*	-7
Cc1ccsc1/C=N/NC(=O)c1nnn(-c2nonc2N)c1-c1ccccc1	170	-8	-3	9
COc1ccc(/C=C/C(=O)Nc2cccc(C(C)=O)c2)cc1	280	6	-8	9
CN(C)C(=O)c1ccc(-c2nnc(OCc3nc4ccccc4n3C)c3ccccc23)cc1	nt	nt	0	-7
CN(C)Cc1c(C(=O)N/N=C/c2ccncc2)nnn1-c1nonc1N	148	0	0	1
COc1ccc(/C=C2\SC(=S)NC2=O)cc1OS(=O)(=O)c1ccc(NC(C)=O)cc1	nt	-5	18*	-5
O=C(O)C(Cc1ccccc1)N1C(=O)/C(=C/c2ccccc2)SC1=S (stereo unspecified)	316	-2	12*	53*
Cc1c(C(=O)NNC(=O)c2cccnc2)cccc1[N+](=O)[O-]	0.0*	-1	1	6
CCN(C(=O)COC(=O)c1c(NC(C)=O)sc(C)c1C)c1c(N)n(Cc2ccccc2)c(=O)[nH]c1=O	nt	nt	4	3
COc1cccc(C(=O)COc2ccc(NC(=O)c3ccccc3)cc2)c1	nt	5	11*	18
O=CC1=C(c2ccccc2)Oc2ccccc2O1	178	-4	-1	7
Cc1cc(C)cc(-c2nnc(SCC(=O)NCC3CCCO3)o2)c1 (stereo unspecified)	nt	nt	0	7
CC(C)(C)c1nnc(SCC(=O)Nc2ccc(N3CCCCC3)cc2)n1N	179	-5	1	4
